# Reference: paper PMC8273888 (Journal of Medicinal Chemistry, 2021)
# Like-named read-outs stand apart in the source and are kept apart here.
# Assays:
# E. coli (VIM-2) = test: Synergy assay: MIC of meropenem in combination with test compound; assay type: cell-based
# E. coli (NDM-1) = test: as above; assay type: cell-based
# IMP-1 [1] = molecular target: T1, IMP-1 (Serratia marcescens, UniProt P52699); test: Enzyme inhibition assay with nitrocefin as chromogenic substrate; assay type: biochemical; conditions: for decrease of activity against IMP-1 relative to 8: from IC50 data of Table 2
# IMP-28 = IMP-28 (Klebsiella oxytoca, UniProt G4WB26); test: as above; assay type: biochemical; conditions: for decrease of activity against IMP-28 relative to 8: from IC50 data of Table 2
# NDM-1 [2] = molecular target: T2, NDM-1 (Klebsiella pneumoniae, UniProt C7C422); test: Enzyme inhibition assay with nitrocefin as chromogenic substrate; assay type: biochemical
# Summary of the method: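 Recombinant NDM-1 (6 nM) in 50 mM HEPES pH 7.2 with 1 μM ZnSO₄ and 0.01% Triton X-100 was preincubated with a range of test compound concentrations for 15–60 min at 25 °C. Nitrocefin (10 μM, ∼2 × K_M) was then added and A492 was read at once over 30 cycles. For time 0, enzyme was added last. IC50 came from initial velocities, in three independent replicates.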
# K. pneumoniae (IMP-28) = test: Synergy assay: MIC of meropenem in combination with test compound; assay type: cell-based
# E. cloacae (IMP-1) = test: as above; assay type: cell-based
# VIM-2 = VIM-2 (Escherichia coli, UniProt Q5U7L7); conditions: cited from earlier work
# IMP family = conditions: cited from earlier work
# NDM-1 [3] = molecular target: T2, NDM-1; conditions: read-out: IC50 NDM-1; cited from earlier work
# IMP-1 [4] = molecular target: T1, IMP-1; conditions: cited from earlier work
# VIM-1 = conditions: cited from earlier work
# [5] = test compound 0 μg/mL (meropenem alone, baseline)
# [6] = mean ± SD, nitrocefin substrate
# T2 sequence (C7C422 29-270, looked up, species assumed): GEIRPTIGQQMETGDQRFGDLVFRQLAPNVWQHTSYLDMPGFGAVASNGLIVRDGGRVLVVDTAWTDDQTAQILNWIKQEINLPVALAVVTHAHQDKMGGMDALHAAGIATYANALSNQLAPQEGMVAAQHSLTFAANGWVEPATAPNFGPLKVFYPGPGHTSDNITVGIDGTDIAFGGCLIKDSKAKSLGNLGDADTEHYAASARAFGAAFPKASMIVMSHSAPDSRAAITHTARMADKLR
# Chain of IMP-28 (G4WB26 20-246): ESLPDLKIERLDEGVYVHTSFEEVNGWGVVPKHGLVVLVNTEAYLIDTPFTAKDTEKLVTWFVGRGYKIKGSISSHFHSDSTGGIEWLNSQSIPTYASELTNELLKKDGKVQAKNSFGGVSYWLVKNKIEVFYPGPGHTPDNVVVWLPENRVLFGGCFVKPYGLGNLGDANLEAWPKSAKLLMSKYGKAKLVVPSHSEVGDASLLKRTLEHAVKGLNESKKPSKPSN
# T1 sequence (P52699 19-246, looked up, species assumed): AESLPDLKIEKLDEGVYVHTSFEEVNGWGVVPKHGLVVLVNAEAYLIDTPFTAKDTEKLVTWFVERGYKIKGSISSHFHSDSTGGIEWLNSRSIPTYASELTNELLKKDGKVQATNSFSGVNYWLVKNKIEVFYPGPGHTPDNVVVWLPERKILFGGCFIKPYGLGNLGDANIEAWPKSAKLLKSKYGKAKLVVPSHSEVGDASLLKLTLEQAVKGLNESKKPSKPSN
structure (smiles),measurement,setting,value
CC1=C(C(=O)O)N2C(=O)[C@@H](NC(=O)Cc3ccccc3)[C@H]2SC1 [Compound 15],Fold reduction of MIC (meropenem),E. coli (VIM-2); test compound 32 μg/mL,2 (2) fold
same,meropenem MIC,E. coli (VIM-2); test compound 32 μg/mL,2 (2) μg/mL
same,Fold reduction of MIC (meropenem),E. coli (VIM-2); test compound 64 μg/mL,2 (2) fold
same,meropenem MIC,E. coli (VIM-2); test compound 64 μg/mL,2 (2) μg/mL
same,meropenem MIC,E. coli (NDM-1); [5],32 µg/mL
same,IC50,IMP-1 [1],> 100 µM
same,decrease of activity against IMP-1 relative to 8,IMP-1 [1],ca. 100 fold
same,decrease of activity against IMP-28 relative to 8,IMP-28,ca. 100 fold
same,IC50,NDM-1 [2],> 100 µM
O=C(Cc1ccccc1)N[C@@H]1C(=O)N2C(C(=O)O)=C(CSCCc3ccccc3)CS[C@H]12 [Compound 12],meropenem MIC,E. coli (NDM-1); [5],64 µg/mL
same,IC50,NDM-1 [2],> 100 µM
O=C(Cc1ccccc1)N[C@@H]1C(=O)N2C(C(=O)O)=C(CSC(C(=O)O)c3ccccc3)CS[C@H]12 (stereo partly drawn) [Compound 8],Fold reduction of MIC (meropenem),K. pneumoniae (IMP-28); test compound 32 μg/mL,≥ 64 fold
same,Fold reduction of MIC (meropenem),K. pneumoniae (IMP-28); test compound 64 μg/mL,≥ 64 fold
same,Fold reduction of MIC (meropenem),K. pneumoniae (IMP-28); test compound 128 μg/mL,≥ 64 fold
"O=C(O)c1cccc(C(=O)O)n1 [DPA, Dipicolinic acid, reference compound]",meropenem MIC,K. pneumoniae (IMP-28); test compound 64 μg/mL,≤ 0.031 µg/mL
same,meropenem MIC,K. pneumoniae (IMP-28); test compound 128 μg/mL,≤ 0.031 µg/mL
same,meropenem MIC,E. coli (VIM-2); [5],4 µg/mL
same,meropenem MIC,E. coli (VIM-2); test compound 32 μg/mL,≤ 0.063 µg/mL
same,meropenem MIC,E. coli (VIM-2); test compound 64 μg/mL,≤ 0.063 µg/mL
same,meropenem MIC,E. coli (VIM-2); test compound 128 μg/mL,≤ 0.063 µg/mL
same,meropenem MIC,E. coli (NDM-1); test compound 128 μg/mL,≤ 0.5 µg/mL
O=C(Cc1ccccc1)N[C@@H]1C(=O)N2C(C(=O)O)=C(CS[C@H](Cc3ccccc3)C(=O)O)CS[C@H]12 [Compound 9],Fold reduction of MIC (meropenem),K. pneumoniae (IMP-28); test compound 32 μg/mL,≥ 64 fold
same,Fold reduction of MIC (meropenem),K. pneumoniae (IMP-28); test compound 64 μg/mL,≥ 64 fold
same,Fold reduction of MIC (meropenem),K. pneumoniae (IMP-28); test compound 128 μg/mL,≥ 64 fold
same,potency relative to diastereomer 10 against IMP-1,IMP-1 [1]; more potent than 10,ca. 10 fold
same,potency relative to diastereomer 10 against IMP-28,IMP-28; more potent than 10,~30 fold
O=C(Cc1ccccc1)N[C@@H]1C(=O)N2C(C(=O)O)=C(CSCc3ccccc3)CS[C@H]12 [Compound 11],meropenem MIC,E. cloacae (IMP-1); [5],32 µg/mL
same,Fold reduction of MIC (meropenem),E. coli (VIM-2); test compound 32 μg/mL,2 (2) fold
same,meropenem MIC,E. coli (VIM-2); test compound 32 μg/mL,2 (2) μg/mL
same,Fold reduction of MIC (meropenem),E. coli (VIM-2); test compound 64 μg/mL,2 (2) fold
same,meropenem MIC,E. coli (VIM-2); test compound 64 μg/mL,2 (2) μg/mL
same,meropenem MIC,E. coli (NDM-1); [5],32 µg/mL
same,decrease of activity against IMP-1 relative to 8,IMP-1 [1],ca. 100 fold
same,decrease of activity against IMP-28 relative to 8,IMP-28,ca. 100 fold
same,IC50,NDM-1 [2],> 100 µM
O=C(O)CSCC1=C(C(=O)O)N2C(=O)[C@@H](NC(=O)Cc3ccccc3)[C@H]2SC1 [Compound 13],Fold reduction of MIC (meropenem),E. cloacae (IMP-1); test compound 128 μg/mL,4 (4) fold
same,meropenem MIC,E. cloacae (IMP-1); test compound 128 μg/mL,4 (4) μg/mL
same,Fold reduction of MIC (meropenem),E. coli (VIM-2); test compound 32 μg/mL,2 (2) fold
same,meropenem MIC,E. coli (VIM-2); test compound 32 μg/mL,2 (2) μg/mL
same,Fold reduction of MIC (meropenem),E. coli (VIM-2); test compound 64 μg/mL,2 (2) fold
same,meropenem MIC,E. coli (VIM-2); test compound 64 μg/mL,2 (2) μg/mL
same,meropenem MIC,E. coli (NDM-1); [5],32 µg/mL
same,IC50,IMP-1 [1],> 100 µM
same,decrease of activity against IMP-1 relative to 8,IMP-1 [1],ca. 100 fold
same,decrease of activity against IMP-28 relative to 8,IMP-28,ca. 100 fold
O=C(Cc1ccccc1)N[C@H](C(=O)O)[C@@H]1N=C(C(=O)O)C(CSC(C(=O)O)c2ccccc2)CS1 (stereo partly drawn) [Compound 8H],IC50 IMP-1,IMP-1 [1]; [6],sub-micromolar
same,IC50 IMP-28,IMP-28; [6],sub-micromolar
NCCN[C@H]1CC[C@H](CC(=O)N[C@H]2Cc3cccc(C(=O)O)c3OB2O)CC1 [taniborbactam],IC50 VIM-2,VIM-2,sub-micromolar
same,inhibition of the IMP family,IMP family,weak inhibition
O=C(Cc1ccccc1)N[C@@H]1C(=O)N2C(C(=O)O)=C(CS[C@@H](Cc3ccccc3)C(=O)O)CS[C@H]12 [Compound 10],Fold reduction of MIC (meropenem),E. cloacae (IMP-1); test compound 128 μg/mL,4 (4) fold
same,meropenem MIC,E. cloacae (IMP-1); test compound 128 μg/mL,4 (4) μg/mL
O=C(Cc1ccccc1)N[C@@H]1C(=O)N2C(C(=O)O)=C(CSCC(=O)c3ccccc3)CS[C@H]12 [Compound 6],Fold reduction of MIC (meropenem),E. cloacae (IMP-1); test compound 128 μg/mL,4 (4) fold
same,meropenem MIC,E. cloacae (IMP-1); test compound 128 μg/mL,4 (4) μg/mL
same,meropenem MIC,E. coli (NDM-1); [5],32 µg/mL
O=C(O)c1ncsc1NS(=O)(=O)c1cccnc1 [ANT431],IC50,NDM-1 [3],2.67 µM
same,inhibitory activity against IMP-1,IMP-1 [4],remain resistant
same,inhibitory activity against VIM-1,VIM-1,remain resistant
